Test results as given in ChEMBL document CHEMBL2434863, “Synthesis and in vitro/in vivo antibacterial activity of oxazolidinones having thiocarbamate at C-5 on the A-ring and an amide- or urea-substituted [1,2,5]triazepane or [1,2,5]oxadiazepane as the C-ring” (Eur J Med Chem, 2013).

Legend:
Type in all cases: functional
Staphylococcus aureus [1] = assay: Antibacterial activity against Staphylococcus aureus Smith assessed as growth inhibition by broth microdilution method
Moraxella catarrhalis [2] = assay: Antibacterial activity against Moraxella catarrhalis SR26840 clinical isolate assessed as growth inhibition by broth microdilution method
Enterococcus faecium [3] = assay: Antibacterial activity against Enterococcus faecium SR7940 clinical isolate assessed as growth inhibition by broth microdilution method
Haemophilus influenzae [4] = assay: Antibacterial activity against Haemophilus influenzae SR27914 clinical isolate assessed as growth inhibition by broth microdilution method
Staphylococcus aureus [5] = assay: Potency index, ratio of linezolid MIC to compound MIC for Staphylococcus aureus Smith
Enterococcus faecalis [6] = assay: Antibacterial activity against Enterococcus faecalis SR1004 clinical isolate assessed as growth inhibition by broth microdilution method
Haemophilus influenzae [7] = assay: Potency index, ratio of linezolid MIC to compound MIC for Haemophilus influenzae SR27914 clinical isolate
Staphylococcus aureus [8] = assay: Antibacterial activity against linezolid-resistant Staphylococcus aureus NRS271 assessed as growth inhibition by broth microdilution method
Streptococcus pneumoniae [9] = assay: Antibacterial activity against Streptococcus pneumoniae SR26207 clinical isolate assessed as growth inhibition by broth microdilution method
Enterococcus faecalis [10] = assay: Potency index, ratio of linezolid MIC to compound MIC for Enterococcus faecalis SR1004 clinical isolate
Moraxella catarrhalis [11] = assay: Potency index, ratio of linezolid MIC to compound MIC for Moraxella catarrhalis SR26840 clinical isolate
Staphylococcus aureus [12] = assay: Potency index, ratio of linezolid MIC to compound MIC for Staphylococcus aureus SR20549 clinical isolate
Staphylococcus aureus [13] = assay: Antibacterial activity against Staphylococcus aureus SR20549 clinical isolate assessed as growth inhibition by broth microdilution method
Streptococcus pneumoniae [14] = assay: Potency index, ratio of linezolid MIC to compound MIC for Streptococcus pneumoniae SR26207 clinical isolate
Enterococcus faecium [15] = assay: Potency index, ratio of linezolid MIC to compound MIC for Enterococcus faecium SR7940 clinical isolate
Staphylococcus aureus [16] = assay: Antibacterial activity against methicillin-resistant Staphylococcus aureus SR3637 assessed as growth inhibition by broth microdilution method
Staphylococcus aureus [17] = assay: Antibacterial activity against methicillin-resistant Staphylococcus aureus SR3637 infected in JCL/ICR mouse systemic infection model assessed as mortality administered as iv measured over 7 days; conditions: 168 h
How it was run: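 Lethal systemic infection model in mice; test agents were given intravenously.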

| Structure (SMILES) | MIC (Staphylococcus aureus [1]) [µg/mL] | MIC (Moraxella catarrhalis [2]) [µg/mL] | MIC (Enterococcus faecium [3]) [µg/mL] | MIC (Haemophilus influenzae [4]) [µg/mL] | Ratio (Staphylococcus aureus [5]) | MIC (Enterococcus faecalis [6]) [µg/mL] | Ratio (Haemophilus influenzae [7]) | MIC (Staphylococcus aureus [8]) [µg/mL] | MIC (Streptococcus pneumoniae [9]) [µg/mL] | Ratio (Enterococcus faecalis [10]) | Ratio (Moraxella catarrhalis [11]) | Ratio (Staphylococcus aureus [12]) | MIC (Staphylococcus aureus [13]) [µg/mL] | Ratio (Streptococcus pneumoniae [14]) | Ratio (Enterococcus faecium [15]) | MIC (Staphylococcus aureus [16]) [µg/mL] | ED50 (Staphylococcus aureus [17]) [mg/kg] |
| --- | --- | --- | --- | --- | --- | --- | --- | --- | --- | --- | --- | --- | --- | --- | --- | --- | --- |
| CC(=O)NC[C@H]1CN(c2ccc(-c3ccc(N4CCNOCC4)nc3)c(F)c2)C(=O)O1 | 2 | 16 | 1 | 16 | 2 | 1 | 2 | 8 | 0.125 | 2 | 2 | 2 | 1 | 2 | 2 | – | – |
| O=C1O[C@@H](Cn2ccnn2)CN1c1ccc(-c2ccc(N3CCNOCC3)nc2)c(F)c1 | 2 | 8 | 1 | 32 | 2 | 2 | 2 | 8 | 0.25 | 2 | 2 | 2 | 1 | 2 | 2 | – | – |
| COC(=S)NC[C@H]1CN(c2ccc(N3CCNN(C=O)CC3)c(F)c2)C(=O)O1 | 0.25 | 2 | 0.25 | 4 | 4 | 0.25 | 4 | 4 | 0.063 | 4 | 4 | 4 | 0.25 | 4 | 4 | 0.25 | 2.95 |
| COC(=S)NC[C@H]1CN(c2ccc(N3CCNN(C(C)=O)CC3)c(F)c2)C(=O)O1 | 1 | 4 | 0.5 | 16 | – | 0.5 | – | 8 | 0.063 | – | – | – | 0.5 | – | – | 0.5 | 2.85 |
| O=CN1CCN(c2c(F)cc(N3C[C@H](Cn4ccnn4)OC3=O)cc2F)CCN1 | 1 | 8 | 1 | 8 | 4 | 1 | 4 | 16 | ≤ 0.063 | 4 | 4 | 4 | 0.25 | 4 | 4 | 0.25 | 2.5 |
| COC(=S)NC[C@H]1CN(c2ccc(N3CCNN(C(N)=O)CC3)c(F)c2)C(=O)O1 | 0.25 | 2 | 0.125 | 4 | 4 | 0.25 | 4 | 4 | ≤ 0.063 | 4 | 4 | 4 | 0.25 | 4 | 4 | – | – |
| CONC(=O)N1CCN(c2c(F)cc(N3C[C@H](CNC(=S)OC)OC3=O)cc2F)CCN1 | 0.5 | 2 | 0.25 | 16 | – | 0.5 | – | 4 | 0.25 | – | – | – | 0.5 | – | – | 0.5 | 3.05 |
| COC(=S)NC[C@H]1CN(c2cc(F)c(N3CCON(C(N)=O)CC3)c(F)c2)C(=O)O1 | 0.25 | 1 | 0.125 | 8 | 4 | 0.25 | 4 | 2 | ≤ 0.063 | 4 | 4 | 4 | 0.25 | 4 | 4 | – | – |
| O=CN1CCN(c2c(F)cc(N3C[C@H](CNc4ccon4)OC3=O)cc2F)CCN1 | 1 | 8 | 1 | 16 | 4 | 1 | 4 | 16 | 0.25 | 4 | 4 | 4 | 0.5 | 4 | 4 | – | – |
| COC(=S)NC[C@H]1CN(c2cc(F)c(N3CCn4c(=O)c5cccnc5n4CC3)c(F)c2)C(=O)O1 | 0.25 | 1 | 0.25 | > 64 | – | 0.5 | – | 2 | 0.125 | – | – | – | 0.25 | – | – | 0.25 | 9.83 |
| CC(=S)NC[C@H]1CN(c2cc(F)c(N3CCNN(C(N)=O)CC3)c(F)c2)C(=O)O1 | 0.25 | 1 | 0.25 | 4 | 4 | 0.25 | 4 | 4 | 0.063 | 4 | 4 | 4 | 0.125 | 4 | 4 | – | – |
| CC(=S)NC[C@H]1CN(c2ccc(N3CCNN(C(N)=O)CC3)c(F)c2)C(=O)O1 | 0.25 | 4 | 0.5 | 4 | 4 | 0.5 | 4 | 8 | 0.063 | 4 | 4 | 4 | 0.25 | 4 | 4 | – | – |
| COC(=S)NC[C@H]1CN(c2ccc(N3CCn4c(=O)c5cccnc5n4CC3)c(F)c2)C(=O)O1 | 0.25 | 2 | 0.25 | 16 | – | 0.5 | – | 2 | 0.125 | – | – | – | 0.25 | – | – | 0.25 | 3.17 |
| CNC(=O)N1CCN(c2c(F)cc(N3C[C@H](CNC(=S)OC)OC3=O)cc2F)CCN1 | 0.25 | 1 | 0.25 | 8 | – | 0.25 | – | 2 | ≤ 0.063 | – | – | – | 0.25 | – | – | 0.25 | 3.17 |
| COC(=S)NC[C@H]1CN(c2cc(F)c(N3CCNN(C(C)=O)CC3)c(F)c2)C(=O)O1 | 1 | 2 | 0.5 | 32 | – | 1 | – | 4 | 0.125 | – | – | – | 0.5 | – | – | – | – |
